# COUP-TFII inh – NR2F2 (human) inhibition, primary screen; P24468; HEK293T NGFI-A luciferase reporter, luminescence; inhibition, % at 8.6 µM; 370,000 tested, 0.7% active; AID 686940;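 active = inhibition above a per-plate cutoff, mean inhibition of test wells between control levels plus 3 SD, cut at about 38% in these data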;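 note: cells cotransfected with COUP-TFII expression vector driving the NGFI-A reporter; 0% = median of COUP-TF2 test wells and 100% = reporter-only cells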
# Target sequence (P24468 whole entry, looked up): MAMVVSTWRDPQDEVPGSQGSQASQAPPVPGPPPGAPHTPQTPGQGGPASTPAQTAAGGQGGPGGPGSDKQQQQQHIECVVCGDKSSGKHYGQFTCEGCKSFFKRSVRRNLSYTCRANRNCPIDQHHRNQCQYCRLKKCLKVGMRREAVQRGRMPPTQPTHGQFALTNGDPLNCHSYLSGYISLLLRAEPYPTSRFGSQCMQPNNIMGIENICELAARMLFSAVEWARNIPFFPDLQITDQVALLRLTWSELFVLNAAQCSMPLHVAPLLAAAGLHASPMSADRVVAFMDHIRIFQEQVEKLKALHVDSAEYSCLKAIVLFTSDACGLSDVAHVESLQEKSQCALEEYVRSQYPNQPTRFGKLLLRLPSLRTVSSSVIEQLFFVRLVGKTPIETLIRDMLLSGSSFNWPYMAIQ
# NR2E3 ag-1 – human photoreceptor-specific nuclear receptor agonism; CHO-S Gal4-NCOR/VP16-NR2E3 two-hybrid, luciferase; inhibition of corepressor binding, % at 3.98 µM; 360,000 tested, 0.35% active; AID 602229;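 active = inhibition above the mean of all tested compounds plus 3 SD, cut at about 70% in these data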;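 note: 0% = DMSO with NR2E3 transfected cells and 100% = cells lacking NR2E3 construct; higher means lower luciferase signal from less NR2E3 corepressor binding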
# GalR3 antagonist – antagonists of human GalR3; O60755; HEK293 GalR3-CNG cAMP membrane potential fluorescence; galR3 body fused to GalR1 C-terminus; inhibition, % at 3 µM; 360,000 tested, 0.44% active; AID 651719;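 active = inhibition above the screen-wide average plus 3 SD, cut at about 13% in these data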;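 note: forskolin and galanin both at EC90 stimulate the cells; cAMP rise reported by CNG channel membrane potential dye signal; 0% = forskolin plus galanin with DMSO and 100% = forskolin alone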
# SMARCA2 act – SMARCA2 function activation, primary screen; 370,000 tested, 1% active; activation, % at 9.1 µM; MG213 cells, MMTV-luciferase reporter, dexamethasone, overnight; in the data active = activation above about 7.8%;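 note: 0% = vehicle wells and 100% = reference activator wells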
# NR2E3 ag-2 – activates human photoreceptor nuclear receptor NR2E3. Q9Y5X4. GST-NR2E3/biotin-RetCOR TR-FRET, 1536-well. inhibition of corepressor binding, % at 4.78 µM. 320,000 tested, 0.12% active. AID 2300;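 active = percent inhibition above the cutoff of mean plus 3 SD of all tested compounds, set per screening campaign, cut at about 20% in these data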;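 note: 0% = DMSO wells and 100% = biotin wells as full block of FRET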
#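 System: GST-NR2E3 and biotin-RetCOR proteins; probe or stimulus: 7 nM biotin-RetCOR; doses: compound at 4.8 µM, single dose; schedule: Compound–protein incubation for 5 h at 4 °C; detection: time-resolved FRET; read-out: percent inhibition; controls: biotin wells as high control, 0.6% DMSO wells as low control; format: 1536-well plates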
# SMARCA2 act conf – confirmation of SMARCA2 (BRM) function activators. shares compounds with SMARCA2 act. MG213 cells, MMTV-luciferase with dexamethasone, luminescence, overnight; MG213 cells expressing E1A, Rb sequestered; DMSO wells 0%, reference activator 100%. activation, % at 9.1 µM. 3,500 tested, 30% active. AID 652260;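 active = activation above its plate's cutoff, the mean activation of tested wells plus 3 SD, cut at about 7.9% in these data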
# VP16 Luc act – counter-screen for SMARCA2 activators: GAL4-VP16 luciferase reporter activation. 3,500 tested, 41% active. activation, % at 9.1 µM. HEK293 GAL4-VP16 pG5luc reporter, luciferase luminescence; scaled: DMSO wells 0%, SAHA wells 100%. shares compounds with SMARCA2 act. AID 686939;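 active = activation above the solvent-only control well mean plus 3 SD, averaged across control plates, cut at about 5.2% in these data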
# Numbers without * were called inactive; / = no result given. Compounds with a hit are over-represented: about 2.2% of the library has one in this group of screens.
SMILES,COUP-TFII inh,NR2E3 ag-1,GalR3 antagonist,SMARCA2 act,NR2E3 ag-2,SMARCA2 act conf,VP16 Luc act
COc1ccc(-n2c(SCC(=O)NNC(=S)Nc3ccccc3)nc3ccccc3c2=O)cc1,9,/,/,-3,/,/,/
COc1ccc(S[C@]2(C(=O)N3CCCC3)CC(=O)N(C(=O)/C=C/c3ccccc3)[C@@H]2c2ccc(OC)cc2)cc1,15,/,/,-5,/,/,/
COc1ccc(CC(=O)Nc2c3c(nn2-c2ccccc2C)CS(=O)C3)cc1 (stereo not drawn),-4,2,-8,8.7*,-3,-2,0
COc1ccc2nc(N3C(=O)C(O)=C(C(=O)c4ccco4)C3c3ccc(C)o3)sc2c1 (stereo not drawn),-18,-10,-5,2,/,/,/
C=C(C)/C=C1/CN(Cc2ccc3c(c2)OCO3)C(=N)N1C(=O)OCc1ccccc1,16,/,/,6,/,/,/
COCc1nnc(NC(=O)c2sc3ccccc3c2Cl)s1,-15,-87,-5,9.8*,7,17*,7.5*
Nn1c(SCC(=O)NC2CCCCC2)nnc1-c1cc(-c2ccc(F)cc2)n[nH]1,5,/,/,-1,/,/,/
Cc1ccc(/C(C#N)=C\c2ccc(N3CCOCC3)o2)cc1,-5,8,-5,9.1*,2,14*,21*
Cc1nc(Nc2ccc(C(=O)O)cc2)sc1-c1ccccc1,-46,-116,-1,9.1*,4,9.2*,5.4*
Cc1[nH]c2ccc(C(=O)OCCN(C)C)cc2c1C,8,-21,1,1,-2,/,/
Cc1ccc(Nc2nc(N3CCOCC3)c3ccccc3n2)cc1,7,21,-5,-1,1,/,/
O=c1ccsc2ccccc12,-3,12,-2,-2,/,/,/
CCOC(=O)N1CCN(C(=O)c2ccc3c(=O)n(Cc4ccc(Cl)cc4)c(=S)[nH]c3c2)CC1,-10,-24,-3,8.2*,-8,-4,1
O=C(NNC(=S)NC(=O)c1cccnc1)c1ccccc1,3,-10,-3,-1,2,/,/
Cc1ccc(NC(=O)Cc2ccc(-c3ccccc3)cc2)nc1,-10,66,-6,0,0,/,/
O=C(Nc1cnc2ccccn2c1=O)c1ccc(Cl)cc1Cl,-29,-126,-4,9.0*,3,6,3
O=C(CNC(=O)c1cccs1)c1ccc(Cl)cc1,-47,-116,-6,8.8*,5,10*,12*
COc1ccc(Cl)cc1NC(=O)CSc1nnc(C)c(=O)n1N,0,-15,-3,8.3*,-2,6,0
NC(N)=NS(=O)(=O)c1ccc(N/C=C/C(=O)c2ccc(Cl)c(Cl)c2)cc1,-3,-16,7,-3,-1,/,/
O=C(c1ccc(-c2cc(Cl)ccc2Cl)o1)N1CCOCC1,-18,-62,12,8.8*,1,3,2
Cc1cc(=O)oc2ccc(OCc3ccccc3)cc12,-39,-8,-12,4,4,/,/
COc1ccccc1NC(=O)N1CCN(c2cccc(C(F)(F)F)c2)CC1,2,-20,-5,-1,2,/,/
COC(=O)[C@]12C[C@H](CC(=O)NCCC(C)C)C(=O)N(Cc3ccc4c(c3)OCO4)C1=C[C@H](C(C)C)O[C@@H]2C1CC1,-9,/,/,-3,/,/,/
O=C(NC(=S)NCc1nc2ccccc2[nH]1)c1ccc(F)cc1,-26,3,-2,9.9*,4,7,4
Cc1ccc(-n2c(SCC(=O)c3ccc(-c4ccccc4)cc3)nnc2-c2ccc(C(C)(C)C)cc2)cc1,10,/,/,-3,/,/,/
SMILES,COUP-TFII inh,NR2E3 ag-1,GalR3 antagonist,SMARCA2 act,NR2E3 ag-2,SMARCA2 act conf,VP16 Luc act
Brc1ccc2[nH]c3c(NCc4ccccn4)ncnc3c2c1,-8,1,-6,-2,0,/,/
COc1cccc(CNc2nc3ccccc3n2C)c1O,-56,-109,-4,9.5*,-1,11*,9.6*
C/C(=N\NC(=O)c1ccc(NS(=O)(=O)c2cccs2)cc1)c1ccc(Cl)cc1,2,-5,-2,9.1*,4,3,0
O=C(CSc1nnc(-c2ccc(O)cc2)o1)Nc1ccccc1,-30,-138,-7,8.6*,1,11*,8.1*
COc1ccc(NC(=S)NC(=O)c2ccc3c(c2)OCCO3)cc1,-32,-44,-1,11*,/,1,11*
Cc1ccc(C2=NNC3(CCOC(C)(C)C3)S2)cc1 (stereo not drawn),-77,-91,-2,11*,3,9.9*,3
Cc1ccc(NC(=O)c2ccc3snnc3c2)cc1,-52,-51,-5,9.2*,2,3,12*
Cc1cc(C(=O)Nc2ccccc2)oc1C,-49,-105,1,9.0*,4,4,11*
CCC1CCCCN1S(=O)(=O)c1ccc(C(=O)Nc2nnc(C3CC3)o2)cc1 (stereo not drawn),2,6,0,-4,6,/,/
Cc1nc2c(sc3nc(N4CCOCC4)c4c(c32)CC(C)(C)OC4)c(-c2ccc(Cl)cc2)c1C(=O)O,-13,-14,-3,8.4*,0,-5,0
Cc1ccnc(SCc2cc(=O)c(OC(=O)c3ccc(C#N)cc3)co2)n1,26,/,/,/,/,/,/
CCn1c2c(c(=N)c3c1CCC3)CCC2,12,-16,-2,-3,3,/,/
N/C(=N\OC(=O)c1ccc(Cl)cc1Cl)c1ccncc1,-36,-61,-2,12*,2,11*,20*
COc1ccc(C2=Nn3c(nnc3-c3ccco3)SC2)cc1OC,-107,19,9,8.2*,-2,13*,9.2*
C/C(=N\Nc1nccnc1Cl)c1ccc(F)cc1,-45,-94,-5,8.9*,5,10*,12*
O=C(/C=C1\SC(=O)NC1=O)Nc1ccc(F)cc1,-13,-40,5,8.4*,1,6,2
Cc1cc(C)cc(NC(=O)CCc2c(C)nn(-c3ccc(N4CCCCC4)nn3)c2C)c1,-18,-52,3,11*,2,3,6.3*
CC(C)(C)C(=O)OC12CCCN(C1)/C(=C/c1ccncc1)C2 (stereo not drawn),26,/,/,-2,/,/,/
Cc1cccnc1NC(=O)c1sc2ccccc2c1Cl,-36,-133,-5,8.5*,3,18*,7.8*
O=C(c1cccs1)N1CCCC1,5,-10,-2,-1,-2,/,/
CC(C)Oc1ccc(-c2csc(N3CCC(C(N)=O)CC3)n2)cc1,-10,/,/,/,/,/,/
Nc1nc(Cl)cc(Nc2ccccc2Cl)n1,-38,-29,-9,9.5*,1,5,1

# Screening results (PubChem BioAssay)
